Bioassay records as filed in PubChem.
Compounds with a hit are over-represented: about 1.7% of the library has one in this group of screens.
STEP inh – blocks human striatal-enriched tyrosine phosphatase; P54829; recombinant STEP, OMFP fluorogenic substrate, fluorescence; inhibition, % at 20 µM; actives 0.25% (n = 360,000);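 active = inhibition at 20 µM, scaled per plate between control wells, above about 37%, limit read from the data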;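 note: 0% = DMSO with enzyme and substrate and 100% = substrate only without enzyme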
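System: STEP phosphatase, cell-free reaction; Buffer or medium: Bis-Tris pH 6.0 buffer with DTT, detergent; Incubation: 20 min at room temperature, dark; Measured by: fluorescence, 480/540 nm.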
Scp1 inh – blocks human Scp-1 phosphatase activity; inhibition, % at 20 µM; Recombinant Scp1, phosphopeptide, malachite green phosphate absorbance; Q9GZU7; AID 493091; actives 0.88% (n = 340,000);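 active = inhibition above about 50% at 20 µM, limit read from the data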;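 note: plate controls were DMSO wells with enzyme for no effect and wells lacking enzyme for full effect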
Target sequence (Q9GZU7 76-261 limits assumed): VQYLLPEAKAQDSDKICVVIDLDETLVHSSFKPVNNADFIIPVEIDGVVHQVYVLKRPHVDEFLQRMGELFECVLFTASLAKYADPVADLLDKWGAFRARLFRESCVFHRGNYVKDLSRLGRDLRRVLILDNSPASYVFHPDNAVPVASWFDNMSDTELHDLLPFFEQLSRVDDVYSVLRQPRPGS
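Test system: SCP-1 catalytic domain; Buffer or medium: Acidic Tris acetate buffer with magnesium and detergent; Also added: Phosphorylated 17-residue peptide substrate; Compound: single 20 µM dose, 1% DMSO; Schedule: enzyme reaction 45 min at room temperature, colour 5 min, stabilisation 30 min; Signal: Phosphate-binding colour reagent, absorbance read at 630 nm.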
LMPTP inh – blocks human LMPTP phosphatase; recombinant LMPTP-A, OMFP fluorogenic substrate, fluorescence intensity; inhibition, % at 20 µM; actives 0.22% (n = 360,000);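 active = compounds that cut the enzyme signal by at least half of the control window in the single-dose screen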;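 note: plate controls were DMSO wells with enzyme plus substrate for no effect and substrate without enzyme for full effect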
Target sequence (P24666 whole entry, looked up): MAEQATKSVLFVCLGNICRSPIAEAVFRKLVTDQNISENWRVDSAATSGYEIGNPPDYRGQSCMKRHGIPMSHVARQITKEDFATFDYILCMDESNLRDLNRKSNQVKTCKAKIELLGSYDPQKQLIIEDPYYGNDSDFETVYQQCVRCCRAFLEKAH
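Assay system: LMPTP-A, protein tyrosine phosphatase of low molecular weight / Medium: pH 6.0 Bis-Tris buffer with DTT and Triton X-100 / Schedule: 50 min enzyme reaction at room temperature, protected from light / Measured by: endpoint fluorescence intensity from OMFP dephosphorylation / Read-out basis: % inhibition relative to no-enzyme and uninhibited control wells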
SUMO1-SIM PPI – modulators of human SUMO1-mediated protein-protein interactions. inhibition, % at 20 µM. actives 0.33% (n = 360,000). P63165. SUMO1 binding to a labelled peptide, TR-FRET, 1 h; in the data active = inhibition above about 37%
Target sequence (P63165 whole entry, looked up): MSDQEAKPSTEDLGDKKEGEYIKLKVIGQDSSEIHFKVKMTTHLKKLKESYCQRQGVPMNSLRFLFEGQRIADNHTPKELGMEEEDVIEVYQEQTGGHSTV
DNMT1 block – inhibitors of human DNMT1. inhibition (reported as % activation of signal), % at 10 µM. actives 0.83% (n = 360,000). DNMT1 molecular beacon, Hinp1I cleavage, fluorescence; in the data active = inhibition above about 50%
STEP conf – STEP (human) phosphatase inhibition, single concentration confirmation | shares compounds with STEP inh | recombinant STEP, OMFP fluorogenic substrate, fluorescence | inhibition, % at 20 µM | actives 32% (n = 520) | AID 623866; call rule not given here;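 note: 0% = enzyme with substrate plus DMSO and 100% = substrate without enzyme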
Active calls of the source: *; x = not tested or not shown.

SMILES	STEP inh	Scp1 inh	LMPTP inh	SUMO1-SIM PPI	DNMT1 block	STEP conf
CCCn1c(SCC(=O)c2c(C)[nH]c(C)c2C(=O)OCC)nc2ccccc21	59*	-4	1	4	3	26
COc1ccccc1N(CC(=O)N1CCN(c2ccc(F)cc2)CC1)S(=O)(=O)c1ccc(C)cc1	4	-7	2	0	0	x
Nc1ncnc2c1ncn2[C@@H]1O[C@H](C(=O)N2CCN(c3ccc(Cl)cn3)CC2)[C@@H](O)[C@H]1O	2	x	0	-3	6	x
CC(=O)NC(c1ccc(F)c(F)c1)c1nc(-c2cnc3ccccc3c2)cs1 (centres undefined)	0	x	0	-24	5	x
CCN(CC)CCCNc1ncnc2ccccc12	-3	-10	5	-23	-6	x
CCOc1cc(/C=N/NC(=O)c2cc3c(ccc4ccccc43)o2)ccc1O	0	-4	1	3	-4	x
Cc1ccc(C(=S)N2CCN(Cc3ccccc3)CC2)s1	78*	-8	2	1	-2	42*
Cc1cc([N+](=O)[O-])c2[nH]c(C(=O)N/N=C/c3ccccc3C(=O)O)c(-c3ccccc3)c2c1	73*	2	0	5	1	24
CC(C)(C)c1nnc2sc(SCC(=O)N3CCCCC3)nn2c1=O	0	-16	0	-1	-1	x
CC(=O)Nc1ccc(S(=O)(=O)Nc2nc3ccccc3nc2Nc2cccc(O)c2)cc1	-4	-12	0	-5	-4	x
COc1cc(NS(=O)(=O)c2ccc(NS(=O)(=O)c3ccc(NC(C)=O)cc3)cc2)nc(OC)n1	1	-8	-3	7	2	x
N/C(=N\OC(=O)c1ccc(OCC(F)(F)F)nc1)c1ccc(Cl)cc1	1	-10	-2	8	8	x
COc1ccccc1CNS(=O)(=O)c1ccc(N2CCCC2)cc1Br	3	-4	4	4	-3	x
O=C(Nc1ccc2oc(-c3ccncc3)nc2c1)c1ccc2c(c1)OCO2	74*	35	67*	44*	33	3
COc1ccc(NC(=S)N2CCC(N(C)CC3CCCO3)CC2)cc1Cl (centres undefined)	50*	2	-5	-2	7	42*
COc1ccc(NC(=S)NCCCN2CCCC2=O)c(OC)c1	46*	3	-1	-6	0	24
CCCCNC(=O)C1CC(=O)N(CCc2ccccc2)C1 (centres undefined)	4	-7	-2	1	0	x
CCCCCCn1cc(CN2CC(N3CCSCC3)CS2(=O)=O)nn1 (centres undefined)	x	x	-1	2	x	x
Cc1ccc(C(=O)N/N=C\c2ccc(OC(=O)c3cccc(F)c3)cc2)cn1	82*	8	62*	4	3	-5
COc1cc(C(=S)N2CCCCC2)ccc1O	98*	0	0	6	8	75*
CCOC(=O)[C@]12CCCC=C1N(CCC1=CCCCC1)C(=O)[C@H](CC(=O)NCc1cccs1)C2	x	x	1	1	x	x
CCCCN(C(=O)c1cc(-c2ccco2)nc2ccccc12)c1c(N)n(CCCC)c(=O)[nH]c1=O	2	x	13	1	34	x
COc1ccc(Cl)cc1NC(=S)N(CCCN1CCOCC1)Cc1cn(C)c2ccccc12	94*	-2	-4	3	-9	48*
Cc1ccc(NC(=O)Cn2cncc2-c2ccc([N+](=O)[O-])cc2)cc1C	48*	49	32	-6	50	14
Cc1nc2ccc(C(=O)NC(C)(C)C)cn2c1N(C)C(=O)CCc1ccccc1	-2	x	-4	-8	3	x
SMILES	STEP inh	Scp1 inh	LMPTP inh	SUMO1-SIM PPI	DNMT1 block	STEP conf
CC(C(=O)Nc1ccc(O)cc1C(=O)O)N1C(=O)/C(=C\c2cccs2)SC1=S (centres undefined)	77*	34	8	6	-6	80*
N/C(=N\OC(=O)CCCc1ccccc1)c1cccc([N+](=O)[O-])c1	55*	-10	2	-22	-3	15
O=C(NCc1ccccn1)C(=O)N/N=C/c1ccc2c(c1)OCO2	-1	0	0	-10	1	x
O=S(=O)(c1ccccc1)N1CCN(C(=S)NCCCN2CCOCC2)CC1	49*	5	-3	1	2	14
COc1ccc(COc2ccsc2C(=O)Nc2ccc(Cl)c(Cl)c2)cc1	55*	42	21	0	47	14
Cc1cc(C)c(NC(=S)N2CCC(N(C)CC3CCCO3)CC2)c(C)c1 (centres undefined)	86*	-6	-5	2	1	30
COC(=O)Nc1sc2c(c1C(N)=O)CCC(C)C2 (centres undefined)	97*	-3	2	2	1	80*
C=C1CCN([C@H](C(=O)NCc2ccccc2)C(C)C)S(=O)(=O)c2ccccc21	-6	-1	-1	7	7	x
COc1ccccc1NC(=O)COC(=O)c1ccc2c(c1)OCCO2	2	-5	2	-3	4	x
CCc1ccc(Nc2nc(N)nc(CSc3nc4ccccc4s3)n2)cc1	43*	-11	-2	-2	7	8
Cc1ccc2nc(-c3ccc4c(c3)OCCO4)cn2c1	1	-7	1	2	3	x
CCc1ccccc1NC(=O)N1CCCC(CCC(=O)N(C)CCc2ccccn2)C1 (centres undefined)	117*	-4	1	2	1	12
Oc1[nH]c2ccccc2c1N=Nc1ccccc1	-4	-5	2	-6	-2	x
COc1ccc(N(C(=O)C(C)C)S(=O)(=O)c2cccs2)cc1	44*	-6	-1	-1	-2	10
COC(=O)[C@@]1(C(C)C)N=C(c2cc(OC)c(OC)c(OC)c2)[C@]2(O1)C(=O)N(Cc1ccc(OC)cc1)c1ccc(Br)cc12	x	x	5	-3	x	x
Cc1ccc(S(=O)(=O)N2CCOCC2)cc1NC(=O)COC(=O)c1cnc(Cl)c(Cl)c1	3	-3	0	3	-3	x
Cc1ccc(C)c(Cn2nc(-c3cc(C)ccc3C)ccc2=O)c1	0	-2	4	-4	2	x
CCc1cc(=O)oc2c3c(cc(OCC(=O)Nc4cccnc4)c12)OC(C)(C)CC3	0	7	2	6	0	x
O=C(c1ccc(Cl)cc1)N1CCC2CC1c1cc(-c3ccccc3)ccc12 (centres undefined)	3	-12	7	4	-4	x
COc1cc(/C=C2/SC(=S)N(CC(=O)O)C2=O)ccc1OCC(=O)Nc1ccc(C)c(C)c1	91*	x	-1	11	1	56*
Cn1c(CSc2ncccn2)nnc1SCC(=O)N1CCCc2ccccc21	53*	-2	-1	0	-6	-11
